Measured values published in ChEMBL document CHEMBL4619791, “3-Difluoroalkyl Quaternary Oxindoles Inhibit Macrophage Pyroptosis by Blocking Inflammasome Recruitment of Caspase-1” (ACS Med Chem Lett, 2020).
Activity calls are given as the source filed them. The rule behind the calls is not given here.

Biological target: T1, Caspase-4 (Mus musculus) (UniProt P70343)
T1 sequence (whole entry): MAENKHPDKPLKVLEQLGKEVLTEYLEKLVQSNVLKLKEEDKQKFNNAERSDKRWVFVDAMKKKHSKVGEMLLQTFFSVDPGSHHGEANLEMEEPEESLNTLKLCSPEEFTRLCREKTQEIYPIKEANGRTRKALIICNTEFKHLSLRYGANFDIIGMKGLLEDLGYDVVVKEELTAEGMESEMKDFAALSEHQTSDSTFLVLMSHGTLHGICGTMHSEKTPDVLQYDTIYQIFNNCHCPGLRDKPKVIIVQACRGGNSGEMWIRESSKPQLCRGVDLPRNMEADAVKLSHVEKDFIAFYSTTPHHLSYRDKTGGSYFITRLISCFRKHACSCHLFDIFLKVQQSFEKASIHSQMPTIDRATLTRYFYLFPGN
Experiment: Inhibition of pyroptosis-inducing caspase-11 in LPS-primed immortalized mouse […] cells assessed as cell death at 5 uM by LDH assay
Assay type: cell-based
Details: J774.A1
Method in brief: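 Cell death induced by cytoplasmic LPS in J774A.1 cells, measured by LDH release. Mean ± SEM, n ≥ 3.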

For CCOC(CN1C(=O)C(NC(=O)Nc2ccc(C)cc2)(C(F)(F)C(=O)Nc2ccc(C)cc2)c2ccccc21)OCC (stereo unspecified), the inhibition was “Active”.
